Measurements taken from ChEMBL document CHEMBL1671620, “Mutations in the fks1 gene in Candida albicans, C. tropicalis, and C. krusei correlate with elevated caspofungin MICs uncovered in AM3 medium using the method of the European Committee on Antibiotic Susceptibility Testing” (2008).
In brackets after ≈: the same amount, converted by molar mass.

Experiments:
Candida albicans [1] = assay: Antifungal activity against Candida albicans isolate 23 harboring 1,3-beta-glucan synthase HS2 point mutant grown on RPMI media after 24 hrs by EUCAST microdilution method; conditions: isolate 23, 24 h
Candida albicans [2] = assay: Antifungal activity against Candida albicans isolate 12 expressing wild type 1,3-beta-glucan synthase grown on RPMI media after 24 hrs by EUCAST microdilution method; conditions: isolate 12, 24 h
Candida albicans [3] = assay: Antifungal activity against Candida albicans isolate 9 expressing wild type 1,3-beta-glucan synthase grown on RPMI media after 24 hrs by EUCAST microdilution method; conditions: isolate 9, 24 h
Candida albicans [4] = assay: Antifungal activity against Candida albicans isolate B311 expressing wild type 1,3-beta-glucan synthase grown on AM3 media after 48 hrs by EUCAST microdilution method; format: functional; conditions: isolate B311, 24 h, in the assay text read “24 hrs” for “48 hrs”
Outline: (§1)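 EUCAST (AFST-EUCAST) broth microdilution with caspofungin at 0.015 to 8 μg/ml final, in AM3 with glucose added to 2% final. Final inoculum was 10⁵ yeast cells/ml, with microplates prepared in batches and stored at −20°C. Plates were incubated at 35°C in humid ambient air and read spectrophotometrically after shaking at 24 h and 48 h. MIC was ≥50% growth reduction versus drug-free well; 90% end point also read at both times.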

Candida albicans [5] = assay: Antifungal activity against Candida albicans isolate 19 harboring 1,3-beta-glucan synthase HS1 point mutant grown on AM3 media after 24 hrs by EUCAST microdilution method; conditions: isolate 19, 24 h
Candida tropicalis [6] = assay: Antifungal activity against Candida tropicalis isolate 1 expressing wild type 1,3-beta-glucan synthase grown on RPMI media after 24 hrs by EUCAST microdilution method; conditions: isolate 1, 24 h
Candida albicans [7] = assay: Antifungal activity against Candida albicans isolate 6 expressing wild type 1,3-beta-glucan synthase grown on RPMI media after 24 hrs by EUCAST microdilution method; conditions: isolate 6, 24 h
Candida albicans [8] = assay: Antifungal activity against Candida albicans isolate 7 expressing wild type 1,3-beta-glucan synthase grown on RPMI media after 24 hrs by EUCAST microdilution method; conditions: isolate 7, 24 h
Candida albicans [9] = assay: Antifungal activity against Candida albicans isolate 16 expressing wild type 1,3-beta-glucan synthase grown on RPMI media after 24 hrs by EUCAST microdilution method; conditions: isolate 16, 24 h
Candida albicans [10] = assay: Antifungal activity against Candida albicans isolate 16 expressing wild type 1,3-beta-glucan synthase grown on AM3 media after 48 hrs by EUCAST microdilution method; format: functional; conditions: isolate 16, 24 h, in the assay text read “after 24 hrs” for “after 48 hrs”
Outline: as §1

Candida albicans [11] = assay: Antifungal activity against Candida albicans isolate 15 expressing wild type 1,3-beta-glucan synthase grown on RPMI media after 24 hrs by EUCAST microdilution method; conditions: isolate 15, 24 h
Candida albicans [12] = assay: Antifungal activity against Candida albicans isolate 24 harboring 1,3-beta-glucan synthase HS1 point mutant grown on RPMI media after 24 hrs by EUCAST microdilution method; conditions: isolate 24, 24 h
Candida albicans [13] = assay: Antifungal activity against Candida albicans isolate 10 expressing wild type 1,3-beta-glucan synthase grown on AM3 media after 48 hrs by EUCAST microdilution method; format: functional; conditions: isolate 10, 24 h, in the assay text read “after 24 hrs” for “after 48 hrs”
Outline: as §1

Candida albicans [14] = assay: Antifungal activity against Candida albicans isolate 18 expressing wild type 1,3-beta-glucan synthase grown on RPMI media after 24 hrs by EUCAST microdilution method; conditions: isolate 18, 24 h
Candida albicans [15] = assay: Antifungal activity against Candida albicans isolate 20 harboring 1,3-beta-glucan synthase HS1 point mutant grown on AM3 media after 24 hrs by EUCAST microdilution method; conditions: isolate 20, 24 h
Candida albicans [16] = assay: Antifungal activity against Candida albicans isolate 11 expressing wild type 1,3-beta-glucan synthase grown on RPMI media after 24 hrs by EUCAST microdilution method; conditions: isolate 11, 24 h
Candida tropicalis [17] = assay: Antifungal activity against Candida tropicalis isolate 1 expressing wild type 1,3-beta-glucan synthase grown on AM3 media after 48 hrs by EUCAST microdilution method; format: functional; conditions: isolate 1, 24 h, in the assay text read “24 hrs” for “48 hrs”
Outline: as §1

Candida albicans [18] = assay: Antifungal activity against Candida albicans isolate 8 expressing wild type 1,3-beta-glucan synthase grown on RPMI media after 24 hrs by EUCAST microdilution method; conditions: isolate 8, 24 h
Candida albicans [19] = assay: Antifungal activity against Candida albicans isolate 14 expressing wild type 1,3-beta-glucan synthase grown on AM3 media after 48 hrs by EUCAST microdilution method; format: functional; conditions: isolate 14, 24 h, in the assay text read “after 24 hrs” for “after 48 hrs”
Outline: as §1

Candida albicans [20] = assay: Antifungal activity against Candida albicans isolate 10 expressing wild type 1,3-beta-glucan synthase grown on RPMI media after 24 hrs by EUCAST microdilution method; conditions: isolate 10, 24 h
Pichia kudriavzevii = assay: Antifungal activity against Candida krusei ATCC 6258 expressing wild type 1,3-beta-glucan synthase grown on RPMI media after 24 hrs by EUCAST microdilution method; conditions: ATCC 6258, 24 h
Candida tropicalis [21] = assay: Antifungal activity against Candida tropicalis ATCC 750 expressing wild type 1,3-beta-glucan synthase grown on RPMI media after 48 hrs by EUCAST microdilution method; format: functional; conditions: ATCC 750, 24 h, in the assay text read “24 hrs” for “48 hrs”
Outline: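 EUCAST (AFST-EUCAST) broth microdilution with caspofungin at 0.015 to 8 μg/ml final, in RPMI 1640 buffered to pH 7.0 with 0.165 M MOPS and glucose added to 2% final. Final inoculum was 10⁵ yeast cells/ml. Plates were incubated at 35°C in humid ambient air and read spectrophotometrically after shaking at 24 h and 48 h. MIC was ≥50% growth reduction versus drug-free well; 90% end point also read at both times.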

Candida albicans [22] = assay: Antifungal activity against Candida albicans isolate 12 expressing wild type 1,3-beta-glucan synthase grown on AM3 media after 48 hrs by EUCAST microdilution method; format: functional; conditions: isolate 12, 24 h, in the assay text read “after 24 hrs” for “after 48 hrs”
Outline: as §1

Candida tropicalis [23] = assay: Antifungal activity against Candida tropicalis isolate 2 harboring 1,3-beta-glucan synthase HS1 point mutant grown on RPMI media after 24 hrs by EUCAST microdilution method; conditions: isolate 2, 24 h
Candida albicans [24] = assay: Antifungal activity against Candida albicans isolate 4 expressing wild type 1,3-beta-glucan synthase grown on AM3 media after 48 hrs by EUCAST microdilution method; format: functional; conditions: isolate 4, 24 h, in the assay text read “after 24 hrs” for “after 48 hrs”
Outline: as §1

SMILES: CC[C@H](C)C[C@H](C)CCCCCCCCC(=O)N[C@H]1C[C@@H](O)[C@@H](NCCN)NC(=O)[C@@H]2[C@@H](O)CCN2C(=O)[C@H]([C@H](O)CCN)NC(=O)[C@H]([C@H](O)[C@@H](O)c2ccc(O)cc2)NC(=O)[C@@H]2C[C@@H](O)CN2C(=O)[C@H]([C@@H](C)O)NC1=O [CASPOFUNGIN]
- MIC (Candida albicans [1]): 2 µg/mL (≈ 1.83 µM)
- MIC (Candida albicans [2]): 0.5 µg/mL (≈ 0.457 µM)
- MIC (Candida albicans [3]): 0.5 µg/mL (≈ 0.457 µM)
- MIC (Candida albicans [4]): 0.06 µg/mL (≈ 0.0549 µM)
- MIC (Candida albicans [5]): 0.5 µg/mL (≈ 0.457 µM)
- MIC (Candida tropicalis [6]): 2 µg/mL (≈ 1.83 µM)
- MIC (Candida albicans [7]): 0.5 µg/mL (≈ 0.457 µM)
- MIC (Candida albicans [8]): 0.5 µg/mL (≈ 0.457 µM)
- MIC (Candida albicans [9]): 0.5 µg/mL (≈ 0.457 µM)
- MIC (Candida albicans [10]): 0.03 µg/mL (≈ 0.0274 µM)
- MIC (Candida albicans [11]): 0.25 µg/mL (≈ 0.229 µM)
- MIC (Candida albicans [12]): 4 µg/mL (≈ 3.66 µM)
- MIC (Candida albicans [13]): 0.06 µg/mL (≈ 0.0549 µM)
- MIC (Candida albicans [14]): 1 µg/mL (≈ 0.915 µM)
- MIC (Candida albicans [15]): 2 µg/mL (≈ 1.83 µM)
- MIC (Candida albicans [16]): 0.5 µg/mL (≈ 0.457 µM)
- MIC (Candida tropicalis [17]): 0.06 µg/mL (≈ 0.0549 µM)
- MIC (Candida albicans [18]): 0.5 µg/mL (≈ 0.457 µM)
- MIC (Candida albicans [19]): 0.03 µg/mL (≈ 0.0274 µM)
- MIC (Candida albicans [20]): 0.5 µg/mL (≈ 0.457 µM)
- MIC (Pichia kudriavzevii): 1 µg/mL (≈ 0.915 µM)
- MIC (Candida tropicalis [21]): 0.5 µg/mL (≈ 0.457 µM)
- MIC (Candida albicans [22]): 0.03 µg/mL (≈ 0.0274 µM)
- MIC (Candida tropicalis [23]): 2 µg/mL (≈ 1.83 µM)
- MIC (Candida albicans [24]): 0.03 µg/mL (≈ 0.0274 µM)
